These results are taken from ChEMBL document CHEMBL1127729, “Synthesis and pharmacological evaluation of phenylacetamides as sodium-channel blockers” (J Med Chem, 1994).

Some results are limits rather than exact numbers.

The species entered for assay [1] is Rattus norvegicus. Kind of assay: In vitro inhibition of hypoxic-mediated cell injury in Dawley fetal rat brain.
In assay [2] the target is Sodium channel protein type 2 subunit alpha (Rattus norvegicus, UniProt P04775). Briefly: Inhibition of veratridine-induced Na+ influx in chinese hamster ovary cells expressing alpha subunit of rat brain type voltage-gated sodium channel type 2. The class given is functional. Put shortly:
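CNaIIA-1 cells (CHO-K1 transfected with rat brain IIA α subunit cDNA) in choline-based KRH buffer, pH 7.4. Compound at 0.01–100 μM final, added with 30 μM veratridine plus α-scorpion venom, 11 min at 37 °C. Cell-retained radioactivity counted after Triton lysis; IC50 determined.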

Assay [3] has as its target Sodium channel alpha subunits; brain (Types I, II, III) (Rattus norvegicus, UniProt P04775+P04774+P08104). Briefly: Inhibition of [3H]- batrachotoxin binding to sodium channel in rat neocortical membrane. It counts as cell membranes.
Assay [4] is filed under the species Rattus norvegicus. Briefly: In vitro inhibition of veratridine induced LDH release in rat embryos. The class given is functional. Put shortly: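 Rat embryo cortical neuron cultures, 17–18 days old, given compound together with 100 μM veratridine in HEPES saline (pH 7.4) for 10 min. Medium was then replaced by serum-free medium. LDH in medium taken 1 day later, read kinetically as A340 decline of NADH after pyruvate addition at 37 °C.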
Background: LDH leaks from cells whose membrane has failed.

Sodium channel protein type 2 subunit alpha, sequence (P04775 whole entry): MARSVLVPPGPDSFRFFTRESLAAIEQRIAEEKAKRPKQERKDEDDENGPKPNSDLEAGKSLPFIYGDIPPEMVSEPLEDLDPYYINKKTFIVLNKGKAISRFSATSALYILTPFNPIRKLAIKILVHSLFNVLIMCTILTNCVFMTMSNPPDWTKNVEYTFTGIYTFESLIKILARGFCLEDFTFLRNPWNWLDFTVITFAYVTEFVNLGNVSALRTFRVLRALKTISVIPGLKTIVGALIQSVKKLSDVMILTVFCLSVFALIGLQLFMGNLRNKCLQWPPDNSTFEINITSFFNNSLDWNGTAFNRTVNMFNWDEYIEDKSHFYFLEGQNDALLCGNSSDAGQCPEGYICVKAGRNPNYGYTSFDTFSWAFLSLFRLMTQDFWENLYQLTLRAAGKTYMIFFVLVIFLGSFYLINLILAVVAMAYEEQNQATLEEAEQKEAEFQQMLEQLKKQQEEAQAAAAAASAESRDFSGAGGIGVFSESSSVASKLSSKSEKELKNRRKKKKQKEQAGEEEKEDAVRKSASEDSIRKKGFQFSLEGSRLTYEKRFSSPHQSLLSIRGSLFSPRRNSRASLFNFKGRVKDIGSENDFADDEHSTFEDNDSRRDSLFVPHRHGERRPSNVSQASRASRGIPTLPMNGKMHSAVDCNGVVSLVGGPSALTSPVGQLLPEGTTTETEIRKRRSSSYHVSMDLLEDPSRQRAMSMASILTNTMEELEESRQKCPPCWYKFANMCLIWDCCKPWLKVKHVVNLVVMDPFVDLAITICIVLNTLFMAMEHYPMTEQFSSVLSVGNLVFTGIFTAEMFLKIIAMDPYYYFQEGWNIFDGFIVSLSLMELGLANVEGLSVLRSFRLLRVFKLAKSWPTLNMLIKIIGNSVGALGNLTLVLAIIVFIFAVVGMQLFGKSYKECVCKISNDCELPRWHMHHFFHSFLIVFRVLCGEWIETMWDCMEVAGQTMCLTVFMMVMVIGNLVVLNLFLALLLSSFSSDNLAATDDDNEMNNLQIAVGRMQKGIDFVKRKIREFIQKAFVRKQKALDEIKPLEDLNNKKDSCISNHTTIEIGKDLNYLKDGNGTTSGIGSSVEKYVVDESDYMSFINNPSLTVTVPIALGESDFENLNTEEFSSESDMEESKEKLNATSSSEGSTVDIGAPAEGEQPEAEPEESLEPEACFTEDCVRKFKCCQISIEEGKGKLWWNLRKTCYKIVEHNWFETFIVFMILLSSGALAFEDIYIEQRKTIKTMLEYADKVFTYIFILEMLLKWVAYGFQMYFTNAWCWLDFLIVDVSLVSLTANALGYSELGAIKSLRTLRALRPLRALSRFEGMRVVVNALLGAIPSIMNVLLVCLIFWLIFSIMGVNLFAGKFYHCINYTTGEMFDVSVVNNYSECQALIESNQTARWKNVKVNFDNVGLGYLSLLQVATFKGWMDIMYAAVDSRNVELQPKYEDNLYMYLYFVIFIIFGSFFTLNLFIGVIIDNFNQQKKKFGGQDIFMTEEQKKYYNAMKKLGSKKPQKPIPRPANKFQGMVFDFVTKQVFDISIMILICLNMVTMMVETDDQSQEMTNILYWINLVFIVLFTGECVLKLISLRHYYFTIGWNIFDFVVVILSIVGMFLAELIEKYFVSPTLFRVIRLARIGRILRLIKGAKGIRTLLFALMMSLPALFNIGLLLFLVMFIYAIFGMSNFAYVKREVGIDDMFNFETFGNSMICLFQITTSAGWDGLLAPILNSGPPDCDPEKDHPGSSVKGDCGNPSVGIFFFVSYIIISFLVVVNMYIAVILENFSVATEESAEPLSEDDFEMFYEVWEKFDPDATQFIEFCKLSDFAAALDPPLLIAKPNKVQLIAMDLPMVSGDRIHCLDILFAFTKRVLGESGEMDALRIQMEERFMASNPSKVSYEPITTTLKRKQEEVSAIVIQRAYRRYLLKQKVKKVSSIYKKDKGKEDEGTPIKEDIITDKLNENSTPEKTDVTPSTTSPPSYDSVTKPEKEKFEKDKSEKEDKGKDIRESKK

By IC50 is commonly meant the point on the concentration scale where inhibition reaches its midpoint. The low end stands for higher potency, the high end for lower potency. A word on the Ki: it is a dissociation constant, usually derived from enzyme kinetics or from competition with a known ligand. Regarding `CC1CCCC(C)N1CCCNC(=O)C(c1ccccc1Cl)c1ccccc1Cl` (centres undefined), the results for the IC50 (in the assay listed under Rattus norvegicus [1]; in assay [2]; in the assay listed under Rattus norvegicus [4]) were 4.8 µM, 3.5 µM and 6 µM, respectively. In assay [3], this molecule returned a Ki of 0.073 µM.
Taken in the same sequence, the figures for `CC1CCCC(C)N1CCCNC(=O)Cc1ccccc1` (centres undefined) were above 100 µM, above 100 µM, above 30 µM and 21 µM.
In assay [2], `COc1ccc(C(C(=O)NCCCN2C(C)CCCC2C)c2ccc(OC)c3ccccc23)c2ccccc12` (centres undefined) displayed an IC50 of 13 µM. This molecule yielded a Ki in assay [3] of 0.24 µM.
Consider `CC1CCCC(C)N1CCCN1C(=O)CC(c2ccccc2)(c2ccccc2)C1=O` (centres undefined), for which the IC50 in assay [2] was 3.6 µM. This molecule had an inhibitory constant (Ki) in assay [3] of 1 µM.
In the same order, the values of `CC1CCCC(C)N1CCCNC(=O)C1c2ccccc2Oc2ccccc21` (centres undefined) are 13 µM and 0.41 µM.
In the assay filed under Rattus norvegicus [4], `Fc1ccc(C(c2ccc(F)cc2)N2CCN(C/C=C/c3ccccc3)CC2)cc1` [FLUNARIZINE] came in with an IC50 of 2 µM.
In the case of `COc1ccc(C(C(=O)NCCCN2C(C)CCCC2C)c2ccc(OC)cc2)cc1` (centres undefined), the IC50 in assay [2] stood at 3.1 µM. Further, the Ki in assay [3] amounted to 1 µM.
On to `CC1CCCC(C)N1CCCNC(=O)N(c1ccccc1)c1ccccc1` (centres undefined), for which the IC50 is above 100 µM in the assay listed under Rattus norvegicus [1] and above 30 µM in the assay listed under Rattus norvegicus [4].
`Cc1cccc(C)c1NC(=O)CN1CCN(CCCC(c2ccc(F)cc2)c2ccc(F)cc2)CC1` [LIDOFLAZINE]: the IC50 in assay [2] stood at 2.4 µM. The molecule further had a Ki in assay [3] of 0.077 µM.
Consider `CC1CCCC(C)N1CCCNC(=O)C(c1ccc(Cl)cc1)c1ccc(Cl)cc1` (centres undefined), for which, in assay [2], the IC50 came out at 4.5 µM. Further, in assay [3], the Ki turned out to be 0.11 µM.
Take `CC1CCCC(C)N1CCCNC(=O)C(c1ccccc1)c1ccccc1` (centres undefined): the IC50 worked out at 89 µM in the assay filed under Rattus norvegicus [1], 2.7 µM in assay [2] and 5 µM in the assay listed under Rattus norvegicus [4]. The molecule also registered an inhibitory constant (Ki) in assay [3] of 0.26 µM.
As for `CC1CCCC(C)N1CCCNC(=O)Cc1cccc2ccccc12` (centres undefined), the IC50 in assay [2] is above 100 µM. This molecule had a Ki in assay [3] of 6.9 µM.
In the same order, the values of `CC1CCCC(C)N1CCCNC(=O)C(c1ccc(F)cc1)c1ccc(F)cc1` (centres undefined) are 5.8 µM and 0.13 µM.
As for `CC1CCCC(C)N1CCCNC(=O)C1c2ccccc2-c2ccccc21` (centres undefined), the IC50 was 51 µM in the assay listed under Rattus norvegicus [1], 29 µM in assay [2] and above 30 µM in the assay listed under Rattus norvegicus [4]. The same molecule yielded a Ki in assay [3] of 2.3 µM.
In the same order, the values of `CC1CCCC(C)N1CCCNC(=O)C1(c2ccccc2)CCCCC1` (centres undefined) are 61 µM, 4.3 µM, 12 µM and 0.38 µM.
